# In ChEMBL document CHEMBL4513216, “Probing the Open Global Health Chemical Diversity Library for Multistage-Active Starting Points for Next-Generation Antimalarials” (ACS Infect Dis, 2020):
# Assay: Toxicity liver stage against HepG2, at 10uM
# Assay type: cell-based
# Design: test concentration 10 uM, cell line HepG2-A16-CD81EGFP
# Conditions: human, HepG2-A16-CD81EGFP cells; read-out: INHIBITION
# Summary of the method: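 Uninfected HepG2-A16-CD81EGFP cells, 3 × 10^3 per well, 1536-well, plated on prespotted compound at 10 μM final, parasite-free screening media added to match infected plates; puromycin 10 μM positive, DMSO 0.5% negative; run in parallel with 48 h PbLuc assay at 37 °C, 5% CO2; viability by CellTiter-Glo luminescence, normalized to controls.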
row,SMILES,cytotoxicity at 10 µM [%]
1,COc1cc(N2C[C@H]3OCC[C@H]3[C@H](C(=O)N3CCCC3)C2)ncn1,4.99
2,O=C(COc1coc(CN2CCCCC2)cc1=O)Nc1cccc(Cl)c1,-1.89
3,Cc1noc(-c2ccc(N3CCN(Cc4nccn4C)CC3)nc2)n1,3.19
4,Cc1nc(C)n(CC2CCCN2Cc2nc(-c3ccccn3)no2)n1 (stereo not drawn),-9.48
5,O=C(CCc1cccs1)N1CCC(Nc2cccnn2)CC1,-10.5
6,NC(=O)c1cccc2nc([C@H]3CCN(Cc4ccccc4F)C3)[nH]c12,20.8
7,O=c1[nH][nH]cc1-c1ccnc(NCCN2CCCCC2)n1,-10.4
8,Cc1ncsc1C(=O)N1CCC(Nc2cccnn2)CC1,-1.89
9,CC(C)CC(NCc1cscn1)c1ccccn1 (stereo not drawn),2.5
10,CN(C)C1CCN(Cc2cnc(S(C)(=O)=O)n2CC2CCCCC2)C1 (stereo not drawn),0.83
11,CCc1cc(CN(C)C(=O)CN2CC(Cc3ccccc3)CC2=O)on1 (stereo not drawn),-0.28
12,CN1C[C@@H](COCC2CC2)[C@H]2CCN(Cc3ccco3)CC[C@H]2C1=O,-4.6
13,Cc1cc(C(F)(F)F)c2c(=O)n(Cc3ccon3)n(C)c2n1,5.85
14,CNC(=O)CN(C)C(=O)c1cc(Cl)c(I)cc1OC,13.8
15,CCn1nc(C)c2c1cnn2CCNS(C)(=O)=O,7.55
16,COc1ccccc1CC1CCCN(CC(=O)NC2CC2)C1 (stereo not drawn),6.75
17,Cn1nc(C2CCCN(Cc3ccc(F)cc3F)C2)c2nccnc21 (stereo not drawn),-8.46
18,CCC(=O)NCC(=O)NCC1(O)CCC(C(C)(C)C)CC1 (stereo not drawn),6.93
19,Cc1ccc2c(c1)SCC(=O)N2CC(=O)N1CCCC1c1nccs1 (stereo not drawn),12.4
20,CNS(=O)(=O)c1cccc(CNC(=O)c2cc(C)no2)c1,-10.3
21,O=c1cc(-c2cc(O)cc(CCC3CCCCN3)c2)cc[nH]1 (stereo not drawn),0.749
22,CNC(=O)c1cc2c(nc1NCC(C)C)CCN(c1ncccn1)CC2,-157
23,CCOc1ccc(NCC(=O)NCC(=O)N2CCCC2)c(C(F)(F)F)c1,-12.8

row,SMILES,cytotoxicity at 10 µM [%]
1,CC(=O)N1CCN(c2ccccc2CNc2ccc(C)cn2)CC1,11.2
2,CCc1cnc(CN2CCC(N(Cc3noc(CC)n3)C(C)=O)C2)o1 (stereo not drawn),-4.17
3,CCC(CO)N(Cc1ccccn1)C(=O)c1ccc(F)c(F)c1 (stereo not drawn),-0.273
4,Cc1csc(CN2C[C@@H]3COC[C@]3(C(=O)NCc3ccco3)C2)n1,-105
5,OC(COCc1ccccc1F)CN1CCc2c(ncn2C2CC2)C1 (stereo not drawn),2.86
6,O=C1NCCCCC1Sc1ccc(F)c(F)c1 (stereo not drawn),5.58
7,CC(C)N(CCNC(=O)c1n[nH]c2ccccc12)C(C)C,-42.8
8,COc1c(C2CCCN2Cc2nnc(C3CC3)o2)c(C)nn1C (stereo not drawn),-9.29
9,CCCC(=O)N1CCC(C(=O)NCCNc2ncccn2)CC1,-20
10,c1cncc(COC2COC3(CCN(c4cnccn4)CC3)C2)c1 (stereo not drawn),1.89
11,CN(Cc1ccncc1)Cc1cnn(-c2ccc(F)cc2)c1,10
12,Cn1cc(C2CCCN2C(=O)CCn2c(=O)oc3ccccc32)cn1 (stereo not drawn),4.91
13,O=C(CSc1ccc(F)cc1)NS(=O)(=O)c1ccc2c(c1)OCCO2,-29.1
14,Cn1cnnc1C1CCCN(C(=O)c2ccc3c(c2)OCCCO3)C1 (stereo not drawn),3.66
15,COC(=O)CN1CCN(c2cccc(C)c2)CC1,3.54
16,COc1ccc(S(=O)(=O)Cc2noc(CC(C)C)n2)cc1,5.52
17,CNC(=O)N1CCC2(CC1)c1ncc(-c3cccc(F)c3)n1CCN2C,7.97
18,CCN(CC)S(=O)(=O)N1C[C@H]2CC[C@@H](C1)N(Cc1cscn1)C2=O,-21.1
19,CNS(=O)(=O)CCNCC1(O)CCCN(CCC2CCCCC2)C1=O (stereo not drawn),0.28
20,COc1c(C)cnc(CN2CCC(N(C)S(C)(=O)=O)CC2)c1C,0.141
21,CNS(=O)(=O)CC(=O)N1CCCc2cc(C(C)C)ccc21,11.8
22,O=C(NCC(=O)N1CCCC1)c1nc(Cc2c(Cl)cccc2Cl)no1,2.63
23,O=C1COc2cc(C(=O)NS(=O)(=O)c3cccc(Cl)c3)ccc2N1,-4.01

row,SMILES,cytotoxicity at 10 µM [%]
1,CC(=O)NC1CCCN(C(=O)c2ccc(Br)cc2O)C1 (stereo not drawn),-10.4
2,CN1CCCn2c(nc(CNC(=O)c3nccn3C)cc2=O)C1,4.68
3,Cc1ccccc1CN(Cc1ccccn1)C(=O)CNS(C)(=O)=O,1.48
4,COc1ccc(OCCN2CCC(N3CCNC3=O)CC2)cc1,29.5
5,CSC(CNS(N)(=O)=O)c1cccc(Cl)c1 (stereo not drawn),-14.3
6,Cc1nnc(N2CCOC(C)(C(=O)NC3CCCC3)C2)c2ccccc12 (stereo not drawn),7.92
7,CCOc1c(C(N)=O)cn(C)c1-c1nc2cc(NC(C)=O)ccc2n1C,-46.9
8,Cc1nn(C)c(C)c1C1CCCN1Cc1noc(C2CC2)n1 (stereo not drawn),-6.95
9,COCCN(Cc1cccc(C#N)c1)Cc1nnsc1Cl,7.96
10,CNC(=O)NC(=O)CN1CCCC(Cc2ccccc2OC)C1 (stereo not drawn),4.95
11,Cc1cc(NC(=O)c2ccc(N3CCOCC3)c(F)c2)[nH]n1,-33.9
12,CC(=O)N1CC(C)CN(C(=O)c2cscn2)c2ccccc21 (stereo not drawn),1.98
13,CC1CCN(c2cc(CCC3CCCN3)ncn2)CC1 (stereo not drawn),-14.6
14,Cc1ccc(-c2nc(CNC3CCc4ncnn4C3)co2)c(C)c1 (stereo not drawn),-9.5
15,CN(Cc1noc2c1CCCC2)C(=O)Cn1cnc2ccccc2c1=O,-52.4
16,O=C(Cc1c[nH]c2ncccc12)NCC(O)c1ccsc1 (stereo not drawn),5.46
17,O=C(NC1CC1)[C@@]12CCO[C@@H]1CCN(Cc1ccc3c(c1)OCO3)C2,-2.87
18,COc1ccc(OCCN(C)c2cc(C)nc(N)n2)cc1,49.5
19,CCn1ncc2c1C(COC)N(C(=O)Cc1cccs1)CC2 (stereo not drawn),-109
20,CSCCC(C)(O)CNC(=O)c1ccsc1 (stereo not drawn),-4.57
21,Cc1ccc(C(NC(=O)CC2CCN(C(C)C)CC2)C(=O)O)cc1 (stereo not drawn),-9.99
22,Cc1cc(C)n(C2CCCN(C(=O)Cc3csc(C)n3)C2)n1 (stereo not drawn),-10.4
23,CCN1C(=O)C2(CCOCC2)c2cc(NC(=O)c3cnoc3C)ccc21,-2.54

row,SMILES,cytotoxicity at 10 µM [%]
1,COc1nccnc1N1CCN(Cc2cccc(F)c2)C(=O)C1,3.77
2,O=C(NCCCN1CCc2ccccc2C1)c1ccccc1Br,-10.2
3,COCCCN1CCC(NC(=O)C(C)C)CC1,-11.9
4,CC(O)c1cn(Cc2ccc(F)cc2)nn1 (stereo not drawn),4.78
5,CCN(CC)CCn1cnc(-c2ccccc2)c1-c1cnc(C)s1,3.33
6,Cc1c(S(=O)(=O)N2CCOCC2)cc2c(C)cc(=O)n3c2c1CCC3,3.36
7,CC(C)(C)c1noc(CN2CCCC(CNS(N)(=O)=O)C2)n1 (stereo not drawn),1.3
8,CN(CC(=O)NC(C)(C)C)C(=O)C1CC(c2cccc(F)c2)=NO1 (stereo not drawn),19.5
9,O=C(c1ccccc1)C1CCN(c2cncc(-n3cccn3)n2)CC1,0.935
10,CCS(=O)(=O)N1Cc2nccn2CC(COc2cccnc2)C1 (stereo not drawn),-2.34
11,CN1CCC(c2nc3ccc(-c4ccccc4)cn3n2)CC1,-5.29
12,CCOc1ncccc1NC(=O)N1CCN(c2ccc(O)cc2)CC1,-9.92
13,CN(CC(=O)N1CCCC1c1noc(C2CC2)n1)C1CC1 (stereo not drawn),9.62
14,CC(=O)N1CCN(C(=O)NCc2csc(Br)c2)CC1,-6.31
15,Cc1nc(CNC2CCCN(c3cccnn3)C2)no1 (stereo not drawn),-5.55
16,O=c1c2sccc2ncn1CC(O)CN1CCOCC1 (stereo not drawn),7.27
17,CCCN1CCC(c2nc3ccc(-c4cccc(F)c4)cn3n2)CC1,-125
18,CCNC(=O)NC(=O)CSC(C)c1ccccc1F (stereo not drawn),15.6
19,CN(CCCc1nccn1C)C(=O)C1CCN(C(=O)C2CC2)CC1,-4.49
20,CSc1ccc(CNC(=O)Cc2c(C)n[nH]c2C)cc1,4.16
21,CN1CCOC(CN(C(=O)CCc2ccco2)c2nccs2)C1 (stereo not drawn),-16.1
22,CO[C@@H]1CCN(Cc2c(C)noc2C)[C@@H]2CN(Cc3cccnc3)C[C@@H]21,11.9
23,Cn1ccnc1CN1CCN(CC(O)c2ccc(F)cc2)CC1 (stereo not drawn),-21.8

row,SMILES,cytotoxicity at 10 µM [%]
1,COCCc1noc(CN2CCN(c3ccc(OC)cc3)C(=O)C2C)n1 (stereo not drawn),0.296
2,O=C(CCc1nccs1)N1CCN(c2ccccn2)CC1,-19.7
3,CCn1cnnc1CNC(=O)c1ccc(Cl)cc1F,-0.457
4,CNc1ncccc1C(=O)N1CCC2(CCN(C)C2)CC1,0.521
5,O=C(NCc1csc(Br)c1)c1ccncc1,4.38
6,Cc1nc(Cc2ccccc2)nc2sc(C(=O)O)c(C)c12,0.986
7,Cn1cc(C(=O)N2CCCC2c2noc(C3CC3)n2)c2ccccc21 (stereo not drawn),-0.249
8,COCC1COCCC12CCN(C(=O)CC1=CCCCC1)CC2 (stereo not drawn),-1.86
9,Cc1nonc1C1CCCN1C(=O)CCc1cc2n(n1)CCCNC2 (stereo not drawn),-5.65
10,Cc1nnc(SC2CCN(c3sccc3C#N)C2=O)s1 (stereo not drawn),-7.22
11,CCn1cnnc1C1CCN(C(=O)c2cccc(C)c2C)CC1,-3.61
12,CN(CC(O)CO)c1nc(-c2cccnc2)nc2c1CCNC2 (stereo not drawn),-0.0186
13,COc1cccc(CNc2cc(C)nc(-c3ccncc3)n2)c1O,59.1
14,CNC(=O)CN1CCCC(Cc2ccccc2OC)C1 (stereo not drawn),-8.53
15,CCn1nc(C)c(CN(Cc2ccccn2)Cc2ccccc2Cl)c1C,5.17
16,Cc1nc(Nc2nnc(C)s2)cc(C2CCCN2)n1 (stereo not drawn),3.81
17,O=C(Nc1cn[nH]c1)NC1CCN(c2ccccc2OC(F)F)C1 (stereo not drawn),26.1
18,COc1ccc(Br)cc1CCC(=O)N1CCCC1,-4.2
19,COCCN1CCC2(CC1)CC(NCc1ccc(C)s1)c1ccccc12 (stereo not drawn),-121
20,CCOCc1cc(CN2CCn3c(CO)nnc3C2)ccc1OC,-37.2
21,Cc1cc(N2CCCN(CCc3ccccc3)CC2)ccn1,-3.67
